Assay results published in ChEMBL document CHEMBL3526105, “Cytochrome P450-mediated oxidative metabolism of abused synthetic cannabinoids found in K2/Spice: identification of novel cannabinoid receptor ligands” (Drug Metab Dispos, 2012).
The source made the active and inactive calls. The rule behind the calls is not given here.

What was measured:
Cytochrome P450 2D6 = Cytochrome P450 2D6 (Homo sapiens, UniProt P10635); assay: Drug metabolism assessed as intrinsic clearance for human recombinant CYP2D6-mediated compound formation per nmol protein treated with AM2201 at 10 uM after 90 mins; format: ADME; settings: recombinant enzyme, 1.5 h
Cytochrome P450 2D6, sequence (P10635 whole entry): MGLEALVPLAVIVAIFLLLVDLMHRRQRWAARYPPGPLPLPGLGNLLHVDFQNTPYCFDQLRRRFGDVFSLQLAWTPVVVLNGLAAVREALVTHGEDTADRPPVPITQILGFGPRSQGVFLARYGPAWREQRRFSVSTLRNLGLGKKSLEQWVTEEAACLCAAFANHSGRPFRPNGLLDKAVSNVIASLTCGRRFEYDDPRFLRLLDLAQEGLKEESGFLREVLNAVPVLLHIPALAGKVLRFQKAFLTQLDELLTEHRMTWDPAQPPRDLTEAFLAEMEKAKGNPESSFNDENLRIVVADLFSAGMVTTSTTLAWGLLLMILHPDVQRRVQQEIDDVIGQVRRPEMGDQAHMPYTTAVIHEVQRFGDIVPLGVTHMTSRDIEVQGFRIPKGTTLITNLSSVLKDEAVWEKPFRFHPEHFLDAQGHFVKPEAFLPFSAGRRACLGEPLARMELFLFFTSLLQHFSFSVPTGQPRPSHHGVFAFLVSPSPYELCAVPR

Cytochrome P450 2C19 = Cytochrome P450 2C19 (Homo sapiens, UniProt P33261); assay: Drug metabolism assessed as intrinsic clearance for human recombinant CYP2C19-mediated compound formation per nmol protein treated with AM2201 at 10 uM after 90 mins; format: ADME; settings: recombinant enzyme, 1.5 h
Cytochrome P450 2C19, sequence (P33261 whole entry): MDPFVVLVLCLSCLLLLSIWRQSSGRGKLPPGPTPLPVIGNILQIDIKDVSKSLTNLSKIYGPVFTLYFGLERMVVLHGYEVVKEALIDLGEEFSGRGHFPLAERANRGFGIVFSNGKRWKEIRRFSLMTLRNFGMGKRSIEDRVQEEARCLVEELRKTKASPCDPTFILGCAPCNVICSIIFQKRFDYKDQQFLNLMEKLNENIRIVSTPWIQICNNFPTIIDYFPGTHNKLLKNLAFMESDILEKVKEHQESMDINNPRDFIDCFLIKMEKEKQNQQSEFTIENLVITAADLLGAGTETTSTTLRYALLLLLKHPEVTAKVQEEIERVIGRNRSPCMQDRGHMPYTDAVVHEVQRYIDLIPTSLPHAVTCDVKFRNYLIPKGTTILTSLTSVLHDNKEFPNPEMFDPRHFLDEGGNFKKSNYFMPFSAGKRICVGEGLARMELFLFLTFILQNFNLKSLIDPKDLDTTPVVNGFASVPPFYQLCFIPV

Cytochrome P450 2C9 = Cytochrome P450 2C9 (Homo sapiens, UniProt P11712); assay: Drug metabolism assessed as intrinsic clearance for human recombinant CYP2C9-mediated compound formation per nmol protein treated with AM2201 at 10 uM after 90 mins; format: ADME; settings: recombinant enzyme, 1.5 h
Cytochrome P450 2C9, sequence (P11712 whole entry): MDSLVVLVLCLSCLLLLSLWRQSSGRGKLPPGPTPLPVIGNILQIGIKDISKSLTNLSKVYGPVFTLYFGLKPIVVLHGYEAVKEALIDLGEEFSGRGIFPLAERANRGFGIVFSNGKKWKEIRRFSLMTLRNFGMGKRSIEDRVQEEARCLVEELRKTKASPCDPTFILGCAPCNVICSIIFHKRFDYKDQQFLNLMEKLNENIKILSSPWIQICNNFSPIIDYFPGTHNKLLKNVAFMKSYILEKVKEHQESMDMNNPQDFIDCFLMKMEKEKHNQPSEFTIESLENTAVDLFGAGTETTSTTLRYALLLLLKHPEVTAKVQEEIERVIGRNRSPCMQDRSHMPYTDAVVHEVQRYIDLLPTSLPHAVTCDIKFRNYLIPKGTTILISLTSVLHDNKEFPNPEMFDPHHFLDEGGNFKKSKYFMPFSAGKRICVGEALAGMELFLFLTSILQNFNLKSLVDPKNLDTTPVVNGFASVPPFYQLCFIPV

Cytochrome P450 1A2 = target: T1, Cytochrome P450 1A2 (Homo sapiens, UniProt P05177); assay: Drug metabolism assessed as intrinsic clearance for human recombinant CYP1A2-mediated compound formation per nmol protein treated with AM2201 at 10 uM after 90 mins; format: ADME; settings: recombinant enzyme, 1.5 h
T1 sequence (P05177 whole entry): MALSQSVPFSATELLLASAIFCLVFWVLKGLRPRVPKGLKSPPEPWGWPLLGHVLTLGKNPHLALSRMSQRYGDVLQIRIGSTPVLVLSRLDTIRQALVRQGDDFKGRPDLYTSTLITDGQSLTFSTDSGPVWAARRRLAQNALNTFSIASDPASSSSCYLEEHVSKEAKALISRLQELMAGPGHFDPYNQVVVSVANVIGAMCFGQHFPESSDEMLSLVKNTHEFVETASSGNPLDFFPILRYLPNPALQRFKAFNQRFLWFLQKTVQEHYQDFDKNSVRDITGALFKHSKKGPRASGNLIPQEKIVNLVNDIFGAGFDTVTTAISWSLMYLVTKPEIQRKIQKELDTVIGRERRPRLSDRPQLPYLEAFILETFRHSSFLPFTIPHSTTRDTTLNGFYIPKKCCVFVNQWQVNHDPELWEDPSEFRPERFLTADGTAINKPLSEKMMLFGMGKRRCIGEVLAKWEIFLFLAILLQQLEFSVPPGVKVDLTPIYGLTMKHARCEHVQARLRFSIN

Liver microsome [1] = assay: Drug metabolism in human liver microsomes assessed as intrinsic clearance per mg protein treated with AM2201; format: ADME
[2] = target: Cannabinoid receptor 1 (Mus musculus) (UniProt P47746); assay: Activation of CB1 receptor in B6SJL mouse brain membrane assessed as [35S]-GTPgammaS binding at 10 uM after 30 mins by liquid scintillation spectrophotometric analysis; format: functional, cell membranes
Cannabinoid receptor 1 (Mus musculus), sequence (P47746 whole entry): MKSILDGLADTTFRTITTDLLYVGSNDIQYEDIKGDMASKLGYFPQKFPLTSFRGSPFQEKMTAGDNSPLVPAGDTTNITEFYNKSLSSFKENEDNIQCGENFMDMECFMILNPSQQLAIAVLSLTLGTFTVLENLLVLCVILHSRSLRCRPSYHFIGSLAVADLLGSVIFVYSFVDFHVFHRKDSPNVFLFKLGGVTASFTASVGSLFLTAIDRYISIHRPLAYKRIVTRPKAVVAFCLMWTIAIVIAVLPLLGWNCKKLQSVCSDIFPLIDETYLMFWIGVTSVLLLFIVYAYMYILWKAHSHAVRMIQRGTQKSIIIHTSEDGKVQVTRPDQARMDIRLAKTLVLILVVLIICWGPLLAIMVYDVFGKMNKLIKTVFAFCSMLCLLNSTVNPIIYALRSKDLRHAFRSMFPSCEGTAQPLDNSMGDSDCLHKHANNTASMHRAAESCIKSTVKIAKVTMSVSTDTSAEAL
Outline: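 Mouse brain membrane homogenate (25 μg; whole B6SJL brains, pooled, Dounce-homogenised, spun 40,000g three times). Incubated with […], 0.1 nM [35S]GTPγS in 20 mM HEPES, 10 mM MgCl2, 100 mM NaCl, 20 U/l adenosine deaminase, 0.05% BSA, 30 min at 30°C, triplicate. Nonspecific binding with 10 μM unlabelled GTPγS. Stopped by GF/B filtration; filters counted by scintillation.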

[3] = target: Cannabinoid receptor 1 (Mus musculus) (UniProt P47746); assay: Activation of CB1 receptor in B6SJL mouse brain membrane assessed as [35S]-GTPgammaS binding at 10 uM after 30 mins by liquid scintillation spectrophotometric analysis in presence of O-2050; format: functional, cell membranes
Liver microsome [4] = assay: Drug level in human liver microsomes treated with JWH-018 at 10 uM after 20 mins by LC-MS/MS analysis; format: ADME
Outline: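 Pooled human liver microsomes (75 μg) incubated with 10 μM substrate in 0.1 M KPO4 pH 7.4 with NADPH-regenerating system at 37°C. Reaction stopped with ethanol, centrifuged. Analytes quantified by positive-ESI LC-MS/MS against standards matrix-matched in reaction mixture, with confirmation by SRM-triggered enhanced product ion spectra library matching.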

Liver microsome [5] = assay: Drug metabolism in human liver microsomes assessed as intrinsic clearance per mg protein treated with JWH-018; format: ADME
Cytochrome b5 = Cytochrome b5 (Homo sapiens, UniProt P00167); assay: Drug metabolism assessed as cytochrome b5 (unknown origin)-mediated compound formation treated with JWH-018 at 10 uM after 90 mins by LC-MS/MS analysis in presence of oxidoreductase; format: ADME; settings: 1.5 h
Cytochrome b5, sequence (P00167 whole entry): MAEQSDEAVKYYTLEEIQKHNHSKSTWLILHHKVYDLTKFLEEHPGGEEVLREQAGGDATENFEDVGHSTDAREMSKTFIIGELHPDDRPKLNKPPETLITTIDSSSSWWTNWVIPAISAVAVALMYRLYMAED

SMILES: O=C(c1cccc2ccccc12)c1cn(CCCC(O)CF)c2ccccc12 (configuration not stated)
- CL (Cytochrome P450 2D6): 3.7 µL/min
- CL (Cytochrome P450 2C19): 32 µL/min
- CL (Cytochrome P450 2C9): 63 µL/min
- CL (Cytochrome P450 1A2): 19 µL/min
- CLH (Liver microsome [1]): 0.124 µL/min/g
- Activity [2]: Active

SMILES: CCCCCCC(C)(C)c1ccc([C@@H]2C[C@H](O)CC[C@H]2CCCO)c(O)c1
- Activity [3]: inactive
- Activity [2]: Active

SMILES: CCCCCn1cc(C(=O)c2cccc3ccccc23)c2cc(O)ccc21
- Drug metabolism (Liver microsome [4]): metabolite_detected
- CLH (Liver microsome [5]): 0.52 µL/min/mg
- CLH (Liver microsome [1]): 0 µL/min/g

SMILES: CCCCCc1cc(O)c2c(c1)OC(C)(C)[C@@H]1CCC(C)=C[C@@H]21
- Activity [3]: inactive
- Activity [2]: Active

SMILES: CCCCCn1cc(C(=O)c2cccc3ccccc23)c2ccc(O)cc21
- Drug metabolism (Liver microsome [4]): metabolite_detected
- CLH (Liver microsome [5]): 1 µL/min/mg
- CLH (Liver microsome [1]): 0 µL/min/g
- Drug metabolism (Cytochrome b5): metabolite_detected
